This is an account of results in ChEMBL document CHEMBL3098119, “Exploring naphthyl-carbohydrazides as inhibitors of influenza A viruses” (Eur J Med Chem, 2014).

Active and inactive are the calls of the source. The calls are words filed in the database; no cut-off is given here.

Data set [1] concerns Influenza A virus. Briefly: Antiviral activity against Influenza A virus (A/udorn/307/1972 H3N2) infected in MDCK cells assessed as inhibition of viral replication at 4 uM after 36 to 48 hrs by hemagglutination assay. Type of data set: functional, organism-based. Summed up: (§1)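 MDCK cells infected with Ud virus at moi 0.001 PFU/cell. After 1 h adsorption, compound was added at 4 or 8 μM in medium containing 1% DMSO. Medium aliquots were taken at 24, 36 and 48 h and assayed for hemagglutinin (HA) titre. Infected cells without inhibitor served as the control.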

Data set [2] has as its system Influenza A virus. The data set can be described thus: Antiviral activity against Influenza A virus (A/udorn/307/1972 H3N2) infected in MDCK cells assessed as reduction in viral RNA titer at 4 uM after 36 to 48 hrs by RT-qPCR analysis. It is filed as functional, organism-based. Summed up:
(§2)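 Infection was the same: MDCK, Ud virus at moi 0.001 PFU/cell, 1 h adsorption, then compound at 4 or 8 μM in 1% DMSO medium. Supernatant was sampled at 24, 36 and 48 h. Neuraminidase-segment vRNA was reverse transcribed in duplicate (forward primer 1.25 μM, 12 h, 37 C), then amplified by probe qPCR in duplicate (primers 0.8 μM, probe 0.24 μM, 50 cycles). Results were normalized to the start of infection.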
Background: Real-time PCR tracks product formation cycle by cycle.

Data set [3] has as its system Influenza A virus. Briefly: Antiviral activity against Influenza A virus (A/udorn/307/1972 H3N2) infected in MDCK cells assessed as inhibition of viral replication at 8 uM after 24 to 48 hrs by hemagglutination assay. It is filed as functional, organism-based. Summed up: as §1
For data set [4], the system named is Influenza A virus. The data set can be described thus: Antiviral activity against Influenza A virus (A/udorn/307/1972 H3N2) infected in MDCK cells assessed as reduction in viral RNA titer at 8 uM after 24 to 48 hrs by RT-qPCR analysis. It is filed as functional, organism-based. The procedure, abridged:
as §2

Data set [5] deals with Influenza A virus. The data set can be described thus: Antiviral activity against Influenza A virus (A/udorn/307/1972 H3N2) infected in MDCK cells assessed as reduction in viral RNA titer at 4 to 8 uM after 24 to 48 hrs by RT-qPCR analysis relative to control. It is filed as functional. The procedure, abridged:
as §2

The test system of data set [6] is Influenza A virus. Briefly: Antiviral activity against Influenza A virus (A/udorn/307/1972 H3N2) infected in MDCK cells assessed as inhibition of viral replication at 4 to 8 uM after 24 to 48 hrs by hemagglutination assay. It is filed as functional, organism-based. The procedure, abridged:
as §1

The test system of data set [7] is MDCK. The data set can be described thus: Cytotoxicity against MDCK cells infected with Influenza A virus (A/udorn/307/1972 H3N2) at 4 uM after 24 to 48 hrs by CellTiter-Glo cell viability assay. Type of data set: cell-based, Canis lupus familiaris. The settings on record: dog. The procedure, abridged:
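CellTiter-Glo ATP luminescence was measured in MDCK cells infected with Ud virus at low multiplicity, with or without 4 μM compound. Cells were lysed at several times over the 48 h infection.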
For orientation: ATP-based viability assays read luminescence as a measure of living cells.

For data set [8], the system named is Influenza A virus. The data set can be described thus: Antiviral activity against Influenza A virus (A/udorn/307/1972 H3N2) infected in MDCK cells assessed as reduction in viral RNA titer up to 6.5 hrs by RT-qPCR analysis. Type of data set: functional, organism-based.
The subject of data set [9] is Influenza A virus. The data set can be described thus: Antiviral activity against Influenza A virus (A/udorn/307/1972 H3N2) infected in MDCK cells assessed as inhibition of viral replication at 4 uM after 36 hrs by hemagglutination assay. It is filed as functional, organism-based. The procedure, abridged: as §1
For data set [10], the system named is Influenza A virus. The data set can be described thus: Antiviral activity against Influenza A virus (A/udorn/307/1972 H3N2) infected in MDCK cells assessed as reduction in viral RNA titer at 4 uM after 36 hrs by RT-qPCR analysis. Type of data set: functional, organism-based. The procedure, abridged:
as §2

Data set [11] has as its system Influenza A virus. Briefly: Antiviral activity against Influenza A virus (A/udorn/307/1972 H3N2) infected in MDCK cells assessed as inhibition of viral replication at 4 uM after 48 hrs by hemagglutination assay. Type of data set: functional, organism-based. Summed up: as §1
Data set [12] concerns Influenza A virus. The data set can be described thus: Antiviral activity against Influenza A virus (A/udorn/307/1972 H3N2) infected in MDCK cells assessed as reduction in viral RNA titer at 4 uM after 48 hrs by RT-qPCR analysis. It is filed as functional, organism-based. The procedure, abridged: as §2
For data set [13], the system named is Influenza A virus. The data set can be described thus: Antiviral activity against Influenza A virus (A/udorn/307/1972 H3N2) infected in MDCK cells assessed as inhibition of viral replication at 4 to 8 uM after 24 hrs by hemagglutination assay. Type of data set: functional, organism-based. The procedure, abridged: as §1
Data set [14] relates to Influenza A virus. Briefly: Antiviral activity against Influenza A virus (A/udorn/307/1972 H3N2) infected in MDCK cells assessed as reduction in viral RNA titer at 4 to 8 uM after 24 hrs by RT-qPCR analysis. It is filed as functional, organism-based. The procedure, abridged:
as §2

`O=C(N/N=C(\CCCCl)c1ccc2c(c1)CCCC2)c1cc2ccccc2cc1O`: the inhibition entry in data set [1] and in data set [2] was “inactive” in each case. The inhibition result in data set [3] and in [4] was “Active” each time.

For the molecule `CN(C)CCC/C(=N\NC(=O)c1cc2ccccc2cc1O)c1ccc2c(c1)CCCC2`, the inhibition result in data set [1] and in [2] was “inactive” throughout. Besides, the inhibition result in data set [3] and in data set [4] was “Active” each time.

In the case of `O=C(N/N=C(/c1ccc2c(c1)CCCC2)C1CC1)c1cc2ccccc2cc1O`, the inhibition result in [3] and in data set [4] was “Active” in each case.

For the molecule `O=C(N/N=C(\c1ccccc1)c1ccc2c(c1)CCCC2)c1cc2ccccc2cc1O`, the “fold change (FC)” value in data set [5] worked out at 1000. Also, the inhibition result in [6] and in [8] was “Active” in each case. Further, the Activity result in data set [7] is given as “Non-toxic”.

`O=C(N/N=C(/c1ccc2c(c1)CCCC2)C1CCCCC1)c1cc2ccccc2cc1O`: the inhibition result in data set [9], in data set [1], in data set [2], in data set [3] and in data set [10] was “Active” in each case.

In the case of `O=C(N/N=C(/c1ccc2c(c1)CCCC2)C1CCCC1)c1cc2ccccc2cc1O`, the inhibition entry in data set [1], in data set [2], in data set [3] and in data set [4] was “Active” each time.

Take `CCC/C(=N\NC(=O)c1cc2ccccc2cc1O)c1ccc2c(c1)CCCC2`: the inhibition entry in [11] and in data set [12] was “inactive” in each case. In addition, the inhibition result in data set [3] and in [4] was “Active” in each case.

On to `CC(C)/C(=N\NC(=O)c1cc2ccccc2cc1O)c1ccc2c(c1)CCCC2`, for which the inhibition result in data set [13] and in [14] was “Active” in each case.

Consider `CC/C(=N\NC(=O)c1cc2ccccc2cc1O)c1ccc2c(c1)CCCC2`, for which the inhibition result in data set [13], in data set [3], in data set [14] and in data set [4] was “Active” throughout.
